Experimental data from ChEMBL document CHEMBL1136005 (J Med Chem, 2002).

Key:
[1] = Lipophilicity was reported; type: physicochemical; conditions: octanol/water
[2] = pharmacokinetic parameter was evaluated after oral administration of 30 mg/kg to rat; type: ADME, organism-based; design: dose 30 mg/kg, route oral; conditions: in vivo
In short: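 Sprague-Dawley rats, n=3, dosed orally at 30 mg/kg. Plasma drug concentrations were followed to derive Tmax (h), Cmax (µg/mL), T1/2 (h) and AUC0-∞ (µg h/mL).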

[3] = Plasma concentration was determined after 8 hr at a dose 30 mg/kg administered orally to rat-13; type: ADME, organism-based; design: dose 30 mg/kg, route oral; conditions: po
In short: (§1)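 Sprague-Dawley rats, n=2 per compound, dosed orally at 30 mg/kg. Plasma drug concentration measured 1 and 8 h after dosing.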

[4] = Plasma concentration was determined after 8 hr at a dose 30 mg/kg administered orally to rat-14; type: ADME, organism-based; design: dose 30 mg/kg, route oral; conditions: po; in short: as §1
[5] = molecular target: Platelet-derived growth factor receptor (Homo sapiens, UniProt P09619+P16234); assay: Concentration required for 50% inhibition against autophosphorylation of Platelet-derived growth factor receptor beta in intact cells using a two site ELISA; type: cell-based
[6] = Plasma concentration was determined after 1 hr at a dose 30 mg/kg administered orally to rat-13; type: ADME, organism-based; design: dose 30 mg/kg, route oral; conditions: po; in short: as §1
[7] = Solubility in aqueous phosphate buffer (pH 7.4) at 20c was determined; type: physicochemical
[8] = Plasma concentration was determined after 1 hr at a dose 30 mg/kg administered orally to rat-14; type: ADME, organism-based; design: dose 30 mg/kg, route oral; conditions: po; in short: as §1

Q: Which logD [1] does the source give for `COc1cc2ncnc(N3CCN(C(=O)Nc4ccc([N+](=O)[O-])cc4)CC3)c2cc1OC` here?
A: 3.22

Q: With `COc1cc2ncnc(N3CCN(/C(S)=N\Cc4cccnc4)CC3)c2cc1OC.Cl.Cl` as the molecule, how does the AUC [2] read?
A: 9840 ng·h/mL

Q: And the Cmax [2]?
A: 6980 ng/mL

Q: And the Tmax [2]?
A: 0.67 h

Q: And the half-life [2]?
A: 2.11 h

Q: What about the concentration at 8 h [3] of the same molecule?
A: < 100 ng/mL

Q: And the concentration at 8 h [4]?
A: < 100 ng/mL

Q: What about the logD [1] of the same molecule?
A: 2.49

Q: And the IC50 [5]?
A: 280 nM

Q: What about the concentration at 1 h [6] of the same molecule?
A: 2600 ng/mL

Q: What about the solubility [7] of the same molecule?
A: 2.2 µg/mL

Q: And the concentration at 1 h [8]?
A: 2600 ng/mL

Q: With `COc1cc2ncnc(N3CCN(C(=O)NCc4ccc(C(C)C)cc4)CC3)c2cc1OC` as the molecule, how does the IC50 [5] read?
A: 550 nM

Q: For `COc1cc2ncnc(N3CCN(C(=O)Nc4cccnc4)CC3)c2cc1OC`, which IC50 [5] is on record?
A: > 30000 nM

Q: For `COc1cc2ncnc(N3CCN(C(=S)NCc4ccccc4Cl)CC3)c2cc1OC`, which IC50 [5] is on record?
A: 980 nM
